We go through 14 compounds from ChEMBL document CHEMBL1158686, “Three new taxane diterpenoids from Taxus sumatrana” (2005).

As usually defined, the inhibition is how much of the control response was suppressed.

What all share (type): functional
One assay relates to A498. Kind of assay: Cytotoxicity against human A498 cells assessed as growth inhibition after at 30 ug/ml 48 hrs by SRB assay. Particulars: A498, 48 h. The procedure, abridged:
(§1)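 Adherent cells were seeded at 5000–40 000 cells/well according to doubling time and preincubated 24 h at 37 °C in 5% CO2 and humidified air. Drug was diluted in complete medium with 50 µg/mL gentamicin and exposed for 48 h under the same conditions. Cells were fixed in situ with cold TCA (10% final, 60 min, 4 °C), stained with 0.4% SRB in 1% HOAc, solubilized in 10 mM Tris base, and read at 515 nm.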
(In general: In SRB staining, fixed cells bind dye roughly in proportion to their protein.)

A further assay has as its system NCI-H226. As to the kind of experiment: Cytotoxicity against human NCI-H226 cells assessed as growth inhibition after at 30 ug/ml 48 hrs by SRB assay. Particulars: NCI-H226, 48 h. The procedure, abridged:
as §1

In the next assay the test system is A549. Kind of assay: Cytotoxicity against human A549 cells assessed as growth inhibition after at 30 ug/ml 48 hrs by SRB assay. Particulars: A549, 48 h. The procedure, abridged:
as §1

Another assay has as its system PC-3. Kind of assay: Cytotoxicity against human PC-3 cells assessed as growth inhibition after at 30 ug/ml 48 hrs by SRB assay. Particulars: PC-3, 48 h. In outline: as §1

Regarding `CC(=O)O[C@@]12CO[C@@H]1C[C@H](O)[C@@]1(C)C(=O)[C@H](O)C3=C(C)[C@@H](O)C[C@@](O)([C@@H](OC(=O)c4ccccc4)[C@H]21)C3(C)C`, the inhibition at 30 µg/mL turned out to be 27% with A498, 5.7% in the assay with NCI-H226, 12.2% in the assay with A549 and 1.6% in the assay on PC-3.
Taken in the same sequence, the figures for `CC(=O)O[C@H]1C(=O)[C@@]2(CO)[C@H]([C@H](OC(=O)c3ccccc3)[C@]3(O)C[C@H](O)C(C)=C1C3(C)C)[C@]1(OC(C)=O)CO[C@@H]1C[C@@H]2O` were 26.7%, 44.6%, 0% and 47.7%.
For the compound `CC(=O)O[C@@]12CO[C@@H]1C[C@H](O)[C@@]1(C)C(=O)C(=O)C3=C(C)[C@@H](O)C[C@@](O)([C@@H](OC(=O)c4ccccc4)[C@H]21)C3(C)C`, the inhibition at 30 µg/mL was determined as 79.1% in the assay on A498, 97.3% in the assay on NCI-H226, 54.7% in the assay with A549 and 100% in the assay on PC-3.
For `CC(=O)O[C@@]12CO[C@@H]1C[C@H](O)[C@@]1(CO)C(=O)[C@H](O)C3=C(C)[C@@H](O)C[C@@](O)([C@@H](OC(=O)c4ccccc4)[C@H]21)C3(C)C` the same measures were 16.6%, 32%, 0% and 2.3%.
For `CC(=O)O[C@H]1C(=O)[C@@]2(CO)[C@H]([C@H](OC(=O)c3ccccc3)[C@]3(O)CC(=O)C(C)=C1C3(C)C)[C@]1(OC(C)=O)CO[C@@H]1C[C@@H]2O` the same measures were 79.8%, 84.7%, 45.4% and 88.2%.
In the case of `CC(=O)O[C@H]1C[C@H]2OC[C@@]2(OC(C)=O)[C@H]2[C@H](OC(=O)c3ccccc3)[C@]3(C(C)(C)O)C[C@H](O)C(C)=C3[C@@H](O)[C@H](OC(C)=O)[C@]12C`, the inhibition at 30 µg/mL was determined as 21.7% in the assay with A498, 19.9% in the assay with NCI-H226, 27.1% in the assay on A549 and 1.9% with PC-3.
Taken in the same sequence, the figures for `CC(=O)O[C@@]12CO[C@@H]1C[C@H](O)[C@@]1(C)C(=O)[C@H](O)C3=C(C)C(=O)C[C@@](O)([C@@H](OC(=O)c4ccccc4)[C@H]21)C3(C)C` were 29.7%, 49.2%, 43.9% and 65.3%.
Taken in the same sequence, the figures for `CC(=O)O[C@H]1C(=O)[C@@]2(C)[C@H]([C@H](OC(=O)c3ccccc3)[C@]3(O)C[C@H](OC(=O)[C@H](O)[C@@H](NC(=O)c4ccccc4)c4ccccc4)C(C)=C1C3(C)C)[C@]1(OC(C)=O)CO[C@@H]1C[C@@H]2O` [PACLITAXEL] were 98.2%, 71.2%, 79.7% and 91.7%.
For `CC(=O)OC[C@H]1[C@H]2[C@H](O)[C@]3(C(C)(C)O)C[C@H](O)C(C)=C3[C@@H](O)[C@H](OC(=O)c3ccccc3)[C@]2(C)[C@@H](OC(C)=O)C[C@@H]1OC(C)=O` [TASUMATROL F] the same measures were 83%, 78.5%, 72.6% and 95%.
For the compound `CC(=O)O[C@H]1C[C@H](OC(C)=O)[C@]2(C)[C@@H]3[C@H](OC[C@]13OC(=O)c1ccccc1)[C@]1(C(C)(C)O)C[C@H](O)C(C)=C1[C@@H](O)[C@@H]2OC(C)=O` [TASUMATROL G], the inhibition at 30 µg/mL with A498 turned out to be 15.3%; in the assay with NCI-H226, 78.9%; in the assay on A549, 24.1%; in the assay on PC-3 it was 58.9%.
Taken in the same sequence, the figures for `CC(=O)OC[C@]1(O)[C@@H](OC(C)=O)C[C@H](OC(C)=O)[C@]2(C)[C@@H]1[C@H](O)[C@]1(C(C)(C)O)C[C@H](O)C(C)=C1[C@@H](O)[C@@H]2OC(=O)c1ccccc1` [TASUMATROLS E] were 100%, 84.8%, 91.3% and 94.7%.
For `CC(=O)O[C@H]1C[C@H](OC(C)=O)[C@]2(C)[C@@H]([C@@H]1CO)[C@H](OC(C)=O)[C@]1(C(C)(C)O)C[C@H](O)C(C)=C1[C@@H](O)[C@@H]2OC(C)=O` [TAXAYUNTIN G] the same measures were 21.2%, 29.3%, 0% and 1.4%.
Taken in the same sequence, the figures for `C=C1[C@@H](O)C[C@H](OC(C)=O)[C@@]2(COC(=O)c3ccccc3)[C@@H](OC(C)=O)[C@H](OC(C)=O)[C@]3(O)[C@@]4(C)CO[C@]3(C)C(=O)C[C@H]4[C@@H](OC(C)=O)[C@H]12` [TAXININ M] were 24.3%, 11.1%, 14.6% and 0%.
With `CC(=O)O[C@@]12CO[C@@H]1C[C@H](O)[C@]1(C)[C@@H]2[C@H](OC(=O)c2ccccc2)[C@]23C[C@H](O)C(C)=C2[C@@]1(O)C(=O)OC3(C)C` [WALLIFOLIOL], the inhibition at 30 µg/mL came out at 27.9% with A498, 29.1% with NCI-H226, 16.7% in the assay on A549 and 6.4% with PC-3.
